This is an account of results in PubChem BioAssay AID540320 (Southern Research Specialized Biocontainment Screening …, 2011).

Molecules are shown by their SMILES. Calls of active or inactive are those of the source.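 Rule for the calls: active = progeny virus titer drops over tenfold versus the untreated infected control, meaning log virus titer change below -1; inactive = the rest.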

The assay relates to HEp-2 cells, RSV plaque reduction, virus titer. As to the kind of experiment: RSV replication inhibitors by plaque titer, orthogonal assay for RSV antiviral project, plaque reduction, HEp-2 cells, set 3 (AID 540320). Conditions: at 10 µM; active compounds read low. An outline of the steps: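 System – RSV-infected HEp-2 cells · Probe or stimulus – RSV Long strain at MOI 0.1, 2 h infection · Doses – single compound dose with 0.5% DMSO final · Schedule – 2 h infection, 48 h compound exposure at 37 °C · Signal – plaque assay on fresh HEp-2, PFA fixation, neutral red staining · Evaluation – supernatant virus titer · Benchmarks – Ribavirin 35 µM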
As to `Cc1cccc(NC(=O)[C@@H]2CCCN2S(=O)(=O)c2cccc3cccnc23)c1C`, the log virus titer change is -0.39 (inactive). As to `Cc1ccc(Cn2c(=O)n(Cc3ccc(C(=O)Nc4ccncc4)cc3)c(=O)c3ccccc32)cc1`, the log virus titer change is -3.25. Take `COCCCNC(=O)c1ccc(Cn2c(=O)c3ccccc3n(Cc3ccc(Cl)cc3)c2=O)cc1`: the log virus titer change was -3.12. As for `COCCCNC(=O)c1ccc(Cn2c(=O)c3ccccc3n(Cc3ccc(Br)cc3)c2=O)cc1`, the log virus titer change is -4.51. The same measure for `COCCCNC(=O)c1ccc(Cn2c(=O)c3ccccc3n(Cc3ccc(C(F)(F)F)cc3)c2=O)cc1`: -2.66. The same measure for `Cc1ccc(F)cc1NC(=O)[C@@H]1CCCN1S(=O)(=O)c1cccc2cccnc12`: -0.33 (inactive); for `Cc1cc(NC(=O)[C@@H]2CCCN2S(=O)(=O)c2cccc3cccnc23)n(C(C)(C)C)n1`: -0.71 (inactive). The result for `Cc1ccc(Cn2c(=O)n(Cc3ccc(C(=O)Nc4cc(C)nc5ccccc45)cc3)c(=O)c3ccccc32)cc1` reads -0.61 (inactive); that for `COCCCNC(=O)c1ccc(Cn2c(=O)c3ccc(Br)cc3n(Cc3ccc(C)cc3)c2=O)cc1`, -0.31 (inactive); that for `COCCCNC(=O)c1ccc(Cn2c(=O)c3ccccc3n(Cc3ccc(OC)cc3)c2=O)cc1`, -2.72. With `COCCCNC(=O)c1ccc(Cn2c(=O)c3ccccc3n(Cc3ccc([N+](=O)[O-])cc3)c2=O)cc1`, the log virus titer change was -4.94. The result for `Cc1ccc(Cn2c(=O)n(Cc3ccc(C(=O)Nc4nccs4)cc3)c(=O)c3ccccc32)cc1` reads -0.01 (inactive); that for `COCCCNC(=O)c1ccc(Cn2c(=O)c3ccccc3n(Cc3ccc(C)c(C(F)(F)F)c3)c2=O)cc1`, -2.37; that for `Cc1ccc(Cn2c(=O)n(Cc3ccc(C(=O)NC(C)(C)C)cc3)c(=O)c3ccccc32)cc1`, -5.38. The same measure for `COCCCNC(=O)c1ccc(Cn2c(=O)c3ccccc3n(Cc3ccc4nonc4c3)c2=O)cc1`: -2.05.
